From ChEMBL document CHEMBL3045504, “Activity of 1,4-benzoquinones against formosan subterranean termites (Coptotermes formosanus)” (2008)

Legend:
Assay type in all cases: functional
Coptotermes formosanus [1] = assay: Antifeedant activity against Coptotermes formosanus placed on 0.5 % wt/wt compound treated filter paper assessed as filter paper consumption measured 21 days post compound exposure (reference value: 113.2 +/- 11.9 mg)
Coptotermes formosanus [2] = assay: Termiticidal activity against Coptotermes formosanus placed on 0.1 % wt/wt compound treated filter paper assessed as termite mortality measured 17 days post compound exposure
Outline: (§1)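 Treated filter paper disks moistened with 100 µL water; 20 C. formosanus workers (third instar or greater) plus 1 soldier per dish from field colonies kept on spruce, ca. 100% RH, 26.6 °C. Daily mortality scored for 3 weeks; cumulative percent mortality from four replicates, each a different colony; water-only controls; ANOVA, protected Fisher LSD (P < 0.05) after arcsine square-root transform.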

Coptotermes formosanus [3] = assay: Termiticidal activity against Coptotermes formosanus placed on 0.001 % wt/wt compound treated filter paper assessed as termite mortality measured 13 days post compound exposure; outline: as §1
Coptotermes formosanus [4] = assay: Termiticidal activity against Coptotermes formosanus placed on 0.5 % wt/wt compound treated filter paper assessed as termite mortality measured 9 days post compound exposure; outline: as §1
Coptotermes formosanus [5] = assay: Termiticidal activity against Coptotermes formosanus placed on 0.001 % wt/wt compound treated filter paper assessed as termite mortality measured 9 days post compound exposure; outline: as §1
Coptotermes formosanus [6] = assay: Termiticidal activity against Coptotermes formosanus placed on 0.01 % wt/wt compound treated filter paper assessed as termite mortality measured 9 days post compound exposure; outline: as §1
Coptotermes formosanus [7] = assay: Termiticidal activity against Coptotermes formosanus placed on 0.05 % wt/wt compound treated filter paper assessed as termite mortality measured 11 days post compound exposure; outline: as §1
Coptotermes formosanus [8] = assay: Termiticidal activity against Coptotermes formosanus placed on 0.1 % wt/wt compound treated filter paper assessed as termite mortality measured 21 days post compound exposure; outline: as §1
Coptotermes formosanus [9] = assay: Termiticidal activity against Coptotermes formosanus placed on 0.5 % wt/wt compound treated filter paper assessed as termite mortality measured 11 days post compound exposure; outline: as §1
Coptotermes formosanus [10] = assay: Antifeedant activity against Coptotermes formosanus placed on 1 % wt/wt compound treated filter paper assessed as filter paper consumption measured 21 days post compound exposure (reference value: 15.9 +/- 10.4 mg)
Coptotermes formosanus [11] = assay: Termiticidal activity against Coptotermes formosanus placed on 0.05 % wt/wt compound treated filter paper assessed as termite mortality measured 17 days post compound exposure; outline: as §1
Coptotermes formosanus [12] = assay: Antifeedant activity against Coptotermes formosanus placed on 0.001 % wt/wt compound treated filter paper assessed as filter paper consumption measured 21 days post compound exposure (reference value: 113.2 +/- 11.9 mg)
Coptotermes formosanus [13] = assay: Termiticidal activity against Coptotermes formosanus placed on 0.01 % wt/wt compound treated filter paper assessed as termite mortality measured 11 days post compound exposure; outline: as §1
Coptotermes formosanus [14] = assay: Termiticidal activity against Coptotermes formosanus placed on 0.5 % wt/wt compound treated filter paper assessed as termite mortality measured 17 days post compound exposure; outline: as §1
Coptotermes formosanus [15] = assay: Termiticidal activity against Coptotermes formosanus placed on 0.1 % wt/wt compound treated filter paper assessed as termite mortality measured 9 days post compound exposure; outline: as §1
Coptotermes formosanus [16] = assay: Termiticidal activity against Coptotermes formosanus placed on 1 % wt/wt compound treated filter paper assessed as termite mortality measured 3 days post compound exposure
Coptotermes formosanus [17] = assay: Antifeedant activity against Coptotermes formosanus placed on 0.01 % wt/wt compound treated filter paper assessed as filter paper consumption measured 21 days post compound exposure (reference value: 113.2 +/- 11.9 mg)
Coptotermes formosanus [18] = assay: Termiticidal activity against Coptotermes formosanus placed on 0.05 % wt/wt compound treated filter paper assessed as termite mortality measured 21 days post compound exposure; outline: as §1
Coptotermes formosanus [19] = assay: Termiticidal activity against Coptotermes formosanus placed on 0.01 % wt/wt compound treated filter paper assessed as termite mortality measured 13 days post compound exposure; outline: as §1
Coptotermes formosanus [20] = assay: Termiticidal activity against Coptotermes formosanus placed on 0.5 % wt/wt compound treated filter paper assessed as termite mortality measured 13 days post compound exposure; outline: as §1
Coptotermes formosanus [21] = assay: Termiticidal activity against Coptotermes formosanus placed on 0.1 % wt/wt compound treated filter paper assessed as termite mortality measured 11 days post compound exposure; outline: as §1
Coptotermes formosanus [22] = assay: Antifeedant activity against Coptotermes formosanus placed on 0.1 % wt/wt compound treated filter paper assessed as filter paper consumption measured 21 days post compound exposure (reference value: 113.2 +/- 11.9 mg)
Coptotermes formosanus [23] = assay: Termiticidal activity against Coptotermes formosanus placed on 1 % wt/wt compound treated filter paper assessed as termite mortality measured 21 days post compound exposure
Coptotermes formosanus [24] = assay: Termiticidal activity against Coptotermes formosanus placed on 0.1 % wt/wt compound treated filter paper assessed as termite mortality measured 6 days post compound exposure; outline: as §1
Coptotermes formosanus [25] = assay: Termiticidal activity against Coptotermes formosanus placed on 0.5 % wt/wt compound treated filter paper assessed as termite mortality measured 21 days post compound exposure; outline: as §1
Coptotermes formosanus [26] = assay: Termiticidal activity against Coptotermes formosanus placed on 0.05 % wt/wt compound treated filter paper assessed as termite mortality measured 9 days post compound exposure; outline: as §1
Coptotermes formosanus [27] = assay: Termiticidal activity against Coptotermes formosanus placed on 1 % wt/wt compound treated filter paper assessed as termite mortality measured 11 days post compound exposure
Coptotermes formosanus [28] = assay: Termiticidal activity against Coptotermes formosanus placed on 0.001 % wt/wt compound treated filter paper assessed as termite mortality measured 21 days post compound exposure; outline: as §1
Coptotermes formosanus [29] = assay: Termiticidal activity against Coptotermes formosanus placed on 0.05 % wt/wt compound treated filter paper assessed as termite mortality measured 6 days post compound exposure; outline: as §1
Coptotermes formosanus [30] = assay: Termiticidal activity against Coptotermes formosanus placed on 0.001 % wt/wt compound treated filter paper assessed as termite mortality measured 6 days post compound exposure; outline: as §1
Coptotermes formosanus [31] = assay: Termiticidal activity against Coptotermes formosanus placed on 0.01 % wt/wt compound treated filter paper assessed as termite mortality measured 6 days post compound exposure; outline: as §1
Coptotermes formosanus [32] = assay: Termiticidal activity against Coptotermes formosanus placed on 0.01 % wt/wt compound treated filter paper assessed as termite mortality measured 17 days post compound exposure; outline: as §1
Coptotermes formosanus [33] = assay: Termiticidal activity against Coptotermes formosanus placed on 0.05 % wt/wt compound treated filter paper assessed as termite mortality measured 13 days post compound exposure; outline: as §1
Coptotermes formosanus [34] = assay: Termiticidal activity against Coptotermes formosanus placed on 0.001 % wt/wt compound treated filter paper assessed as termite mortality measured 11 days post compound exposure; outline: as §1
Coptotermes formosanus [35] = assay: Termiticidal activity against Coptotermes formosanus placed on 0.1 % wt/wt compound treated filter paper assessed as termite mortality measured 13 days post compound exposure; outline: as §1
Coptotermes formosanus [36] = assay: Antifeedant activity against Coptotermes formosanus placed on 0.05 % wt/wt compound treated filter paper assessed as filter paper consumption measured 21 days post compound exposure (reference value: 113.2 +/- 11.9 mg)
Coptotermes formosanus [37] = assay: Termiticidal activity against Coptotermes formosanus placed on 0.001 % wt/wt compound treated filter paper assessed as termite mortality measured 17 days post compound exposure; outline: as §1
Coptotermes formosanus [38] = assay: Termiticidal activity against Coptotermes formosanus placed on 0.01 % wt/wt compound treated filter paper assessed as termite mortality measured 21 days post compound exposure; outline: as §1
Coptotermes formosanus [39] = assay: Termiticidal activity against Coptotermes formosanus placed on 0.5 % wt/wt compound treated filter paper assessed as termite mortality measured 6 days post compound exposure; outline: as §1
Coptotermes formosanus [40] = assay: Antifeedant activity against Coptotermes formosanus placed on 0.5 % wt/wt compound treated filter paper assessed as filter paper consumption measured 21 days post compound exposure (reference value: 78.2 +/- 26.7 mg)
Coptotermes formosanus [41] = assay: Antifeedant activity against Coptotermes formosanus placed on 0.01 % wt/wt compound treated filter paper assessed as filter paper consumption measured 21 days post compound exposure (reference value: 78.2 +/- 26.7 mg)
Coptotermes formosanus [42] = assay: Antifeedant activity against Coptotermes formosanus placed on 0.05 % wt/wt compound treated filter paper assessed as filter paper consumption measured 21 days post compound exposure (reference value: 78.2 +/- 26.7 mg)
Coptotermes formosanus [43] = assay: Antifeedant activity against Coptotermes formosanus placed on 1 % wt/wt compound treated filter paper assessed as filter paper consumption measured 21 days post compound exposure (reference value: 85 +/- 15.1 mg)
Coptotermes formosanus [44] = assay: Antifeedant activity against Coptotermes formosanus placed on 0.1 % wt/wt compound treated filter paper assessed as filter paper consumption measured 21 days post compound exposure (reference value: 78.2 +/- 26.7 mg)
Coptotermes formosanus [45] = assay: Antifeedant activity against Coptotermes formosanus placed on 0.001 % wt/wt compound treated filter paper assessed as filter paper consumption measured 21 days post compound exposure (reference value: 78.2 +/- 26.7 mg)

Row | SMILES | mortality (Coptotermes formosanus [2]) | mortality (Coptotermes formosanus [3]) | mortality (Coptotermes formosanus [4]) | mortality (Coptotermes formosanus [5]) | mortality (Coptotermes formosanus [6]) | mortality (Coptotermes formosanus [7]) | mortality (Coptotermes formosanus [8]) | mortality (Coptotermes formosanus [9]) | mortality (Coptotermes formosanus [11]) | mortality (Coptotermes formosanus [13]) | mortality (Coptotermes formosanus [14]) | mortality (Coptotermes formosanus [15]) | mortality (Coptotermes formosanus [16]) | mortality (Coptotermes formosanus [18]) | mortality (Coptotermes formosanus [19]) | mortality (Coptotermes formosanus [20]) | mortality (Coptotermes formosanus [21]) | mortality (Coptotermes formosanus [23]) | mortality (Coptotermes formosanus [24]) | mortality (Coptotermes formosanus [25]) | also measured
1 | COC1=C(OC)C(=O)C(C)=C(C)C1=O [Aurantiogliocladin] | 0% | 0% | 0% | 0% | 0% | 0% | 0% | 0% | 0% | 0% | 0% | 0% | 100% | 5% | 0% | 0% | 0% | 100% | 0% | 0% | Activity (Coptotermes formosanus [1]): 52.4 mg; Activity (Coptotermes formosanus [10]): 0.1 mg; Activity (Coptotermes formosanus [12]): 136.2 mg; Activity (Coptotermes formosanus [17]): 86.6 mg; Activity (Coptotermes formosanus [22]): 107.7 mg; mortality (Coptotermes formosanus [26]): 0%; mortality (Coptotermes formosanus [27]): 100%; mortality (Coptotermes formosanus [28]): 0%; mortality (Coptotermes formosanus [29]): 0%; mortality (Coptotermes formosanus [30]): 0%; mortality (Coptotermes formosanus [31]): 0%; mortality (Coptotermes formosanus [32]): 0%; mortality (Coptotermes formosanus [33]): 0%; mortality (Coptotermes formosanus [34]): 0%; mortality (Coptotermes formosanus [35]): 0%; Activity (Coptotermes formosanus [36]): 48.6 mg; mortality (Coptotermes formosanus [37]): 0%; mortality (Coptotermes formosanus [38]): 1.7%; mortality (Coptotermes formosanus [39]): 0%
2 | COC1=C(OC)C(=O)C(CC=C(C)C)=C(C)C1=O [Coenzyme Q1] | 8.3% | 3.3% | 3.3% | 3.3% | 5% | 0% | 8.3% | 3.3% | 5% | 5% | 8.3% | 0% | 70% | 5% | 5% | 5% | 0% | 100% | 0% | 10% | Activity (Coptotermes formosanus [40]): 95.8 mg; Activity (Coptotermes formosanus [41]): 77.3 mg; Activity (Coptotermes formosanus [42]): 98.1 mg; Activity (Coptotermes formosanus [43]): 16.9 mg; Activity (Coptotermes formosanus [44]): 101.6 mg; mortality (Coptotermes formosanus [26]): 0%; Activity (Coptotermes formosanus [45]): 98.5 mg; mortality (Coptotermes formosanus [27]): 100%; mortality (Coptotermes formosanus [28]): 3.3%; mortality (Coptotermes formosanus [29]): 0%; mortality (Coptotermes formosanus [30]): 3.3%; mortality (Coptotermes formosanus [31]): 5%; mortality (Coptotermes formosanus [32]): 5%; mortality (Coptotermes formosanus [33]): 0%; mortality (Coptotermes formosanus [34]): 3.3%; mortality (Coptotermes formosanus [35]): 0%; mortality (Coptotermes formosanus [37]): 3.3%; mortality (Coptotermes formosanus [38]): 5%; mortality (Coptotermes formosanus [39]): 3.3%
